Assay results collected from several papers.
Target: Glucocorticoid receptor (NR3C1, Homo sapiens, UniProt P04150)
Sequence (P04150 1-777, as in one of the studies): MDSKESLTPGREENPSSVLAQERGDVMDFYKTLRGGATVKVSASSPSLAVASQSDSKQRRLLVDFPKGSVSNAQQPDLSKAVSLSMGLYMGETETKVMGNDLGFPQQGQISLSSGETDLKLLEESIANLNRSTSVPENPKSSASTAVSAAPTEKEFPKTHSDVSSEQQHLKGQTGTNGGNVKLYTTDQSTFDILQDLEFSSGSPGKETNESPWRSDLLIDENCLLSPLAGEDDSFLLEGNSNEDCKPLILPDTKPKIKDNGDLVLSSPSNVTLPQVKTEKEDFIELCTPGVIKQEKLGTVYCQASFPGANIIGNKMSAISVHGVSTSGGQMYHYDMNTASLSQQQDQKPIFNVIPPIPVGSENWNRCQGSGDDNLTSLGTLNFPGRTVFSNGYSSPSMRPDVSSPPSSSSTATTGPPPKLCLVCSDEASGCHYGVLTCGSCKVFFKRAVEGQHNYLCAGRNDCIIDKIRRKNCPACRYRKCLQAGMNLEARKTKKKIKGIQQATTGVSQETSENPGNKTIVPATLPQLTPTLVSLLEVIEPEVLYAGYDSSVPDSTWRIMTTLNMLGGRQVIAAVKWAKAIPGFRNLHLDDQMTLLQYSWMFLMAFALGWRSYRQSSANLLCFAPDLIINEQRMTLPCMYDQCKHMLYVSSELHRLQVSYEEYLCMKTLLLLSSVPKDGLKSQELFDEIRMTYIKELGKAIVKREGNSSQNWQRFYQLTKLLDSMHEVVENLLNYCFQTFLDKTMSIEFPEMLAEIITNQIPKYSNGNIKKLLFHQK

| Structure (SMILES) | read-out | technique | tested at | quantity | value |
| --- | --- | --- | --- | --- | --- |
| CN(CCN1CCC(OC(=O)Nc2ccccc2-c2ccccc2)CC1)C(=O)c1ccc(CN2CCC(C(N)=O)CC2)cc1 | ligand displacement | radioligand | 1 µM | inhibition | -8% |
| Nc1ncc(-c2nc(N3CCOCC3)nc(N3CCOCC3)n2)c(C(F)F)n1 | cell-free assay | radioligand | 10 µM | remaining signal | 105% |
| CC(C)N1CCC[C@H]1CNC(=O)c1cn(C2CCCC2)c(=O)c2c1c1ccccc1n2C | ligand displacement | radioligand | 10 µM | inhibition | 1% |
| O=C(Nc1cccnn1)N1CCN([C@@H]2CCOc3cc(C(F)(F)F)ccc32)CC1 | cell-free assay | – | 20 µM | inhibition | 4% |
| C[C@H](C(=O)N[C@H]1COc2ccccc2[C@@H]1S(C)(=O)=O)c1ccc(F)cc1 | cell-free assay | – | 10 µM | inhibition | 14% |
| COCc1c(-c2cc3cc(C)cc(OC)c3s2)c2c(N)ncnn2c1CN1CCNC(=O)C1 | ligand displacement | radioligand | 10 µM | inhibition | -1% |
| c1ccc(C(NCCNC(c2ccccc2)c2ccccc2)c2ccccc2)cc1 | cell-free assay | – | 10 µM | inhibition | 6% |
| Clc1ccc2c(C3CCN(CCc4c[nH]c5ccccc45)CC3)c[nH]c2c1 | ligand displacement | radioligand | 10 µM | inhibition | 7% |
